Experimental findings from PMC6383364 (ACS chemical biology, 2019) are described below.

One data set relates to ALDHs. Put plainly: ABPP reactivity with ALDHs in human cells. In kind it is cell-based. To be noted: N-methyl compounds.
The format of data set [1] is in vivo. The conditions noted are these: rat; for CSF AUC0–7 / CSF Cmax / Brain AUC0–7 / Brain Cmax: after BIA 10–2474 (1) 10 mg/kg p.o.; for Plasma AUC0–7: after BIA 10–2474 (1) 10 mg/kg p.o. in 0.5% methylcellulose; for Brain AUC0–7 / Brain Cmax: not corrected for binding to tissues. A digest of the protocol:
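Rats were dosed orally at 10 mg/kg in 0.5% methylcellulose. The parent compound and its metabolites were quantified in plasma, brain and CSF. Cmax and AUC0–7 were derived for each analyte.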

A further data set addresses T1, ALDH5A1 (Homo sapiens, UniProt P51649).
T1 sequence (P51649 48-535): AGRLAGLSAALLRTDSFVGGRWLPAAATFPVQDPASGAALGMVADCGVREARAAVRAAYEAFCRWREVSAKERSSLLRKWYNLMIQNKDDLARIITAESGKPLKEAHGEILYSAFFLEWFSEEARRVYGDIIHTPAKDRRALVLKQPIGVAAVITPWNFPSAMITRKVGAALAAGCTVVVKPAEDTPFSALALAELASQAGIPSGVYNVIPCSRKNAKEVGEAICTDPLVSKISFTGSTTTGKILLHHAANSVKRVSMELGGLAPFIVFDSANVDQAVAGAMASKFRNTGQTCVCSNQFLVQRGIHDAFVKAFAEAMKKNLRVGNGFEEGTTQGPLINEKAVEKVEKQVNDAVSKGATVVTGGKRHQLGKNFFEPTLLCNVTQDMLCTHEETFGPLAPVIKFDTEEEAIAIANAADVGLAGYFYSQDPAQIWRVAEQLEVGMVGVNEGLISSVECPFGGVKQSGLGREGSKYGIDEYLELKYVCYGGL
Put plainly: isoTOP-ABPP cysteine reactivity in SW620 cells: ALDH5A1. In kind it is cell-based. The conditions noted are these: 10 µM, 1 h, Table S2. A digest of the protocol: (§1)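 SW620 cells were treated with test compound (10 μM, 1 h; light) or DMSO (heavy). Cysteine reactivity was then profiled globally by isoTOP-ABPP using an alkynylated iodoacetamide probe (IA-alkyne). Heavy/light ratios for quantified cysteines were averaged across four independent biological replicates.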

A further data set has as its system ~50–55 kDa protein. Put plainly: Gel-based CC-ABPP in CCF-STTG1 human astrocytoma cells. The data set is classed as cell-based. The conditions noted are these: pre-treatment 10 µM, 1 h, then probes 7 and 8. A digest of the protocol: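 CCF-STTG1 human astrocytoma cells were pretreated in situ with DMSO or the parent test compound (10 μM, 1 h), then given the matching alkyne probe (1 μM, 1 h). Probe-labelled proteins were conjugated by CuAAC to a rhodamine-azide reporter, resolved by SDS-PAGE and detected by in-gel fluorescence scanning.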

In data set [2] the target is T2, ALDH2 (Homo sapiens, UniProt P05091).
T2 sequence (P05091 18-517): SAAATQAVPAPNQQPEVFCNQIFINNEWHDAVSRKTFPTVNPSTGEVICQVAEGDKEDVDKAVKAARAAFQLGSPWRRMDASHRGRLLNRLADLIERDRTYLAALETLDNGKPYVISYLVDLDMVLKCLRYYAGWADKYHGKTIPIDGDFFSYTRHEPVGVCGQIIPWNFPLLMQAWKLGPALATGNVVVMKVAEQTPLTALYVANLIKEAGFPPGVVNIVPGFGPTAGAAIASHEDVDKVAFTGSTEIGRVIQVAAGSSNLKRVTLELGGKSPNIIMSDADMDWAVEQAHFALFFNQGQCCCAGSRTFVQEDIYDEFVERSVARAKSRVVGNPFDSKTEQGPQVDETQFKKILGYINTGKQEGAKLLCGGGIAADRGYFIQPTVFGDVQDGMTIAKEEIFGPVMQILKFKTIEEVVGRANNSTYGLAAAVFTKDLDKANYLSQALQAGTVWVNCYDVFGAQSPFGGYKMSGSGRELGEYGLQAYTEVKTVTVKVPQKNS
Put plainly: Quantitative MS-based CC-ABPP and Western blot in CCF-STTG1 cells: ALDH2. The data set is classed as cell-based. To be noted: pre-treatment 10 µM, 1 h, then corresponding probe 7 or 8. A digest of the protocol:
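CCF-STTG1 cells were grown in isotopically heavy or light amino-acid media. Cells received DMSO (heavy) or test compound (light; 10 μM, 1 h), followed by the corresponding clickable probe (1 μM, 1 h). Heavy/light protein ratios were averaged from quantified peptides across two independent biological replicates. Streptavidin-enriched fractions, with or without parent pretreatment, were immunoblotted with anti-ALDH2.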
On the technique in general: In western blotting, separated proteins are transferred to a membrane and probed.

Another data set concerns the target ALDH9A1 (Homo sapiens, UniProt P49189). Put plainly: isoTOP-ABPP cysteine reactivity in SW620 cells: ALDH9A1. In kind it is cell-based. The conditions noted are these: 10 µM, 1 h. A digest of the protocol:
as §1

For data set [3], the target named is T2, ALDH2. Put plainly: isoTOP-ABPP cysteine reactivity in SW620 cells: ALDH2. The data set is classed as cell-based. The conditions noted are these: 10 µM, 1 h. Put shortly:
as §1

Data set [4] has as its target T2, ALDH2. Put plainly: LC-MS characterisation of the adduct with ALDH2 from treated HEK293T cells. In kind it is cell-based. The conditions noted are these: HEK293T cells expressing FLAG-tagged WT-ALDH2, 10 µM, 1 h; LC-MS-based proteomics.

ALDH9A1, sequence (P49189 whole entry): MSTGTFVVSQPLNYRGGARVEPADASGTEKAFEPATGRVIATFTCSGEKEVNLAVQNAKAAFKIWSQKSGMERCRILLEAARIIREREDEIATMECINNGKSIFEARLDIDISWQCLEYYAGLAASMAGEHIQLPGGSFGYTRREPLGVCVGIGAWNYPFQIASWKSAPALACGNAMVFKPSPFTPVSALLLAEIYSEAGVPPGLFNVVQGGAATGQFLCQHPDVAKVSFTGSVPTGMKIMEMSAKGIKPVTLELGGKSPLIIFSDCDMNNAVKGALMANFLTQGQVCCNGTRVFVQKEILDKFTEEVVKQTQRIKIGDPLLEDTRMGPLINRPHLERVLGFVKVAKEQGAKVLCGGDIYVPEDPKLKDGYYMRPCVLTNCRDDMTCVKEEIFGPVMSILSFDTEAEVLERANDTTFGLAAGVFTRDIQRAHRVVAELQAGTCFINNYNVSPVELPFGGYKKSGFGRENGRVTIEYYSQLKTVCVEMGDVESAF

As to `CN(C(=O)n1cnc(-c2ccc[n+]([O-])c2)c1)C1CCCCC1` [BIA 10–2474 (1)], the “Reaction with ALDHs” value in the data set with ALDHs is “fail to react”. In data set [1], the “CSF AUC0–7” value is reported as 4000 ng·h/mL, the “CSF Cmax” value turned out to be 1300 ng/mL, the “Plasma AUC0–7” value stood at 13800 ng·h/mL and the “Brain AUC0–7” value came to 2480 ng·h/mL. In addition, the “Brain Cmax” value in data set [1] is 939 ng/mL.

With `CN(C(=O)n1cnc(-c2cccnc2)c1)C1CCCCC1` [compound 2], in data set [1], the “CSF AUC0–7” value is on record as 113 ng·h/mL, the “CSF Cmax” value came out at 36.2 ng/mL, the “Plasma AUC0–7” value was 306 ng·h/mL and the “Brain AUC0–7” value worked out at 185 ng·h/mL. Besides, in data set [1], the “Brain Cmax” value is on record as 252 ng/mL.

`O=C(NC1CCCCC1)n1cnc(-c2ccc[n+]([O-])c2)c1` [compound 3]: the “IA-alkyne reactivity of C340 of ALDH5A1” value at ALDH5A1 is “unchanged”. Moreover, the “Blockade of probe labelling of ~50–55 kDa protein” value with ~50–55 kDa protein is “blocked”. In addition, the “Blockade of probe enrichment of ALDH2 (Western blotting)” value on ALDH2 [2] is “blockade”. In addition, at ALDH9A1, the “IA-alkyne reactivity of C288 of ALDH9A1” value is “blocked”. At ALDH2 [3], the “IA-alkyne reactivity of C319 of ALDH2” value is given as “blocked” and the “IA-alkyne reactivity of other cysteine (C386) of ALDH2” value is “unperturbed”. Moreover, in data set [1], the “CSF AUC0–7” value was found to be 15.6 ng·h/mL, the “CSF Cmax” value is 5.03 ng/mL, the “Plasma AUC0–7” value is given as 323 ng·h/mL and the “Brain AUC0–7” value is on record as 11.8 ng·h/mL. The “Brain Cmax” value in data set [1] is listed as 4.57 ng/mL. In addition, the “Adduct with C319 on ALDH2” value on ALDH2 [4] is reported as “S-thiocarbamate adduct”.
